Source: ChEMBL document CHEMBL1255484, “In vitro activity of ACH-702, a new isothiazoloquinolone, against Nocardia brasiliensis compared with econazole and the carbapenems imipenem and meropenem alone or in combination with clavulanic acid” (Antimicrob Agents Chemother, 2010)
In brackets after ≈: the same amount, converted by molar mass.

Legend:
Mus musculus = assay: Plasma concentration in mouse at 3.3 mg/kg, po; assay type: ADME, organism-based; set-up: dose 3.3 mg/kg, route oral; conditions: in vivo
Nocardia brasiliensis [1] = assay: Antibacterial activity against Nocardia brasiliensis isolated from actinomycetoma patient by broth dilution method; assay type: functional
Summary of the method: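 CLSI M24-A broth microdilution on 30 N. brasiliensis isolates from human actinomycetoma, including HUJEG-1, identified biochemically and by 16S rRNA gene fragment sequencing. Ground colonies were suspended to 0.5 McFarland in cation-adjusted Mueller-Hinton broth, giving 1 × 10^4 to 5 × 10^4 CFU per well, and added to serial drug dilutions. Incubation was 3 days at 35°C. MIC is the lowest concentration giving total growth inhibition; MIC50/MIC90 are reported.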

[2] = Tmax in mouse plasma at 3.3 mg/kg, po; assay type: ADME, organism-based; set-up: dose 3.3 mg/kg, route oral
Nocardia brasiliensis [3] = assay: Antibacterial activity against Nocardia brasiliensis isolated from actinomycetoma patient by broth dilution method in presence of clavulanic acid; assay type: functional
Summary of the method: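 Same CLSI M24-A broth microdilution: 30 human actinomycetoma N. brasiliensis isolates, cation-adjusted Mueller-Hinton broth, inoculum 1 × 10^4 to 5 × 10^4 CFU per well, 3 days at 35°C. Clavulanic acid at 0.25 μg/ml was added with each carbapenem dilution. Drug-free growth well; E. coli ATCC 25922 and S. aureus ATCC 29213 as external controls. MIC is total growth inhibition.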

Cp (Mus musculus)	MIC50 (Nocardia brasiliensis [1])	MIC90 (Nocardia brasiliensis [1])	Tmax [2]	MIC50 (Nocardia brasiliensis [3])	MIC90 (Nocardia brasiliensis [3])	Compound
230 ng/mL	2 µg/mL (≈ 5.24 µM)	4 µg/mL (≈ 10.5 µM)	1 h			Clc1ccc(COC(Cn2ccnc2)c2ccc(Cl)cc2Cl)cc1 (centres undefined) [ECONAZOLE]
	0.125 µg/mL (≈ 0.289 µM)	0.5 µg/mL (≈ 1.16 µM)				COc1c(N2CC[C@@H](C(C)(C)N)C2)c(F)cc2c(=O)c3c(=O)[nH]sc3n(C3CC3)c12
	2 µg/mL (≈ 5.22 µM)	8 µg/mL (≈ 20.9 µM)		2 µg/mL	8 µg/mL	C[C@@H](O)[C@H]1C(=O)N2C(C(=O)O)=C(S[C@@H]3CN[C@H](C(=O)N(C)C)C3)[C@H](C)[C@H]12 [MEROPENEM]
	64 µg/mL (≈ 214 µM)	> 64 µg/mL		64 µg/mL	> 64 µg/mL	C[C@@H](O)[C@H]1C(=O)N2C(C(=O)O)=C(SCCNC=N)C[C@H]12 [IMIPENEM ANHYDROUS]
